MBD2 DNA inh = inhibitors of human MBD2 binding to methylated oligonucleotide. 370,000 tested, 0.31% active. inhibition, % at 4.4 µM. TR-FRET. AID 686964. Q9UBB5; in the data active = inhibition above about 13%
Target sequence (Q9UBB5 whole entry, looked up): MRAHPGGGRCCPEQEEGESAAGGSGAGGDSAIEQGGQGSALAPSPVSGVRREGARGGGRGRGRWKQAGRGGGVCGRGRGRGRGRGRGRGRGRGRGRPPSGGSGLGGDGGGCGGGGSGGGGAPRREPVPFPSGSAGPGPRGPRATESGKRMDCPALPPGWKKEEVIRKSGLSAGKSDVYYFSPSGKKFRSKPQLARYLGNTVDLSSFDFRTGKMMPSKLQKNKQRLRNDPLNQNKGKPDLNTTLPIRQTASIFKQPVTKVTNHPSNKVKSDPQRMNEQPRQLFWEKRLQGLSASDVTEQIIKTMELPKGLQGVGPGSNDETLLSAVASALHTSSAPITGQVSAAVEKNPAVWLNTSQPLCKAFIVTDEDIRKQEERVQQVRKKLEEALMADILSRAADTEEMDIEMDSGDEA
CSN inh = CSN deneddylation inhibition; Q92905; Purified CSN, SCF-Nedd8-OG deneddylation, fluorescence polarization; inhibition, % at 12.5 µM; 360,000 tested, 0.38% active; AID 651999;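 active = pattern-corrected inhibition above about 35%, with an unprinted fluorescence ratio check between 0.5 and 1.5, limit read from the data, passing the limit was not always enough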;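 note: 0% = enzyme with substrate and 100% = substrate without enzyme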
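Test system: Human Csn5 produced in HEK293T cells | Compound: 12.5 µM single point | Times: 90 min, room temperature | Signal: Fluorescence polarization readout | Read-out basis: % inhibition of substrate cleavage by Csn5 | Controls: no-enzyme wells high, enzyme-with-substrate wells low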
ATG4B inhibitor = ATG4B (human) cysteine protease inhibition; ATG4B cleavage of LC3-PLA2, NBD-HPC fluorescence, 1 h; inhibition, % at 8.33 µM; 340,000 tested, 0.51% active; AID 504462; in the data active = inhibition above about 40%
UHRF1 MBD2 ctr = UHRF1 methyl-DNA binding inhibition. UHRF1 binding to methylated oligo, TR-FRET. Q96T88. inhibition, % at 4.4 µM. 370,000 tested, 0.75% active; in the data active = inhibition above about 21%;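 note: UHRF1 SRA domain binding a hemimethylated CpG hairpin DNA probe; 0% = median of test compound wells and 100% = reference inhibitor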
rCAG binder = binds r(CAG) RNA repeats; r(CAG) RNA repeat, TO-PRO-1 dye displacement fluorescence; inhibition, % at 3 µM; 370,000 tested, 1.3% active;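 active = inhibition above the plate cutoff, the mean of all test compounds on that plate plus 3 SD, cut at about 35% in these data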;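 note: 0% = DMSO alone and 100% = 100 µM mitoxantrone as full dye displacement; higher means more dye released from RNA so lower well fluorescence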
LEDGF integ inh = blocks HIV-1 LEDGF/p75-dependent DNA integration; TR-FRET IN-LEDGF/p75 DNA integration, Eu/Cy5; inhibition, % at 3.7 µM; 370,000 tested, 0.64% active; AID 743269;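 active = inhibition above the screen-wide mean plus 3 SD, cut at about 13% in these data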;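 note: signal is the Cy5 over europium emission ratio at 671 and 618 nm; 0% = plate median of compound wells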
ATG4B conf = ATG4B (human) inhibition, single-dose confirmed | shares compounds with ATG4B inhibitor | ATG4B protease fluorescent substrate cleavage assay | inhibition, % at 8.33 µM | 320 tested, 92% active; in the data active = inhibition above about 39%
PLA2 counter = PLA2 (human) inhibition in ATG4B counter-screen. 1,600 tested, 66% active. purified PLA2, NBD-C6-HPC fluorescence, 45 min. inhibition, % at 8.33 µM. shares compounds with ATG4B inhibitor. AID 588402; in the data active = inhibition above about 50%
Target sequence (P04054 whole entry, looked up): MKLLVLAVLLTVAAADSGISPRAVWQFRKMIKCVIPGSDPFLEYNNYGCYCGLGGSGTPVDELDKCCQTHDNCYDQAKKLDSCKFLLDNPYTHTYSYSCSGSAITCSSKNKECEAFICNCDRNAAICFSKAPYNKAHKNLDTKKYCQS
* marks the source's active call; other numbers are inactive results; . = no result shown. An excerpt weighted towards active compounds, which were near 3.1% of everything screened.

SMILES | MBD2 DNA inh | CSN inh | ATG4B inhibitor | UHRF1 MBD2 ctr | rCAG binder | LEDGF integ inh | PLA2 counter | others
CCc1nc(N2CCCCC2C)c2oc3ccccc3c2n1 (stereo unspecified) | 0.2 | -4.4 | 45.2* | 4.9 | -1.3 | 7.1 | 56.4*
Cc1cccn2c(=O)c(/C=C(\C#N)C(=O)NCc3ccco3)c(N3CCCC(C)C3)nc12 (stereo unspecified) | -2.5 | -18.4 | 51.3* | -4.2 | -1.0 | 0.1 | 67.5*
CCc1nc(N2CCCCC2)c2oc3ccccc3c2n1 | -1.8 | 2.7 | 53.0* | 2.1 | 2.5 | -3.0 | 60.7*
CC(=O)NS(=O)(=O)c1cccnc1Nc1cccc(Cl)c1C | 0.8 | -3.8 | -4.8 | 1.2 | 3.1 | -4.8 | .
CC1(C(=O)Nc2ccc3nc[nH]c3c2)CCN1C(=O)Cc1ccc(-c2ccccc2)cc1 (stereo unspecified) | 5.9 | 3.6 | . | 6.7 | 4.5 | -3.4 | .
CCCC[C@H]1C2CC(OC(=O)Nc3ccc(C)cc3)C(C2)[C@H]2CCCCN21 (stereo partly specified) | -2.8 | . | . | -0.3 | 0.6 | 2.8 | .
Cc1ccc(C)c(CNC(=O)Nc2ccccc2)c1 | 8.2 | -2.9 | 48.9* | -1.1 | -0.7 | 1.4 | 50.5*
CCn1cc(C(=O)OCC(=O)c2cc(C)n(-c3ccc(OC(F)F)cc3)c2C)c(=O)c2ccc(C)nc21 | -4.3 | -7.1 | 72.0* | -2.8 | -0.1 | 2.9 | 74.2*
Cc1cccc(OCC(=O)Nc2cc(S(=O)(=O)N3CCOCC3)ccc2N2CCCC2)c1C | -5.8 | 0.8 | -6.4 | -4.0 | -3.5 | 5.5 | .
Cc1ccc(S(=O)(=O)Oc2ccc(/C=C3/C(=N)N4C(=NC3=O)SN=C4S(C)(=O)=O)cc2)cc1 | -1.6 | 6.8 | 54.4* | -1.5 | 31.8 | -2.2 | 66.7*
O=C(CN1C(=O)COc2ccccc21)NCCCN1CCc2ccccc2C1 | -4.9 | 2.1 | 75.6* | -2.1 | -5.1 | 0.6 | -11.8
O=C(O)c1ccc(NC(=O)c2ccc3c(c2)C(=O)N(c2ccccc2)C3=O)cc1 | 4.2 | -2.6 | -2.8 | 1.6 | 5.1 | 0.4 | .
CC(C)[C@H](NS(=O)(=O)c1ccccc1)C(=O)OCC(=O)Nc1ccccc1Sc1ccccc1 | -4.9 | -5.7 | 94.5* | -2.1 | 3.0 | -4.8 | 92.5*
CNC(C)C(=O)NC(C(=O)N1CCCC1C(=O)Nc1cccc2ncccc12)C(C)C (stereo unspecified) | -3.0 | . | . | -0.6 | . | 3.0 | .
Oc1ccc(C2C(c3ccccc3)=NN=C(c3ccccc3F)N2O)c(O)c1 (stereo unspecified) | -2.2 | -1.4 | 63.2* | 5.9 | 15.8 | -1.3 | 83.8*
NC1=NS(=O)(=O)Nc2ccccc21 | -0.4 | . | . | 1.1 | . | -1.6 | .
COc1ccc(CNC(=O)COC(=O)C(CCSC)NC(=O)c2ccco2)cc1OC (stereo unspecified) | 2.5 | 2.2 | 6.8 | 4.5 | 0.8 | 3.9 | .
O=C(NCc1cccc(Cl)c1)c1ccc(CS(=O)Cc2ccccc2Cl)o1 (stereo unspecified) | -2.7 | 1.0 | 68.8* | 1.4 | -4.3 | 1.6 | 69.3*
CSc1nc2cc(Oc3cccc(Cl)c3Cl)c(Cl)cc2[nH]1 | 2.0 | -8.6 | 65.0* | 6.5 | 7.3 | 3.1 | 77.1*
CCOC(=O)[C@]12CCCCC/C=C\1N(Cc1ccc(OC)cc1)C(=O)[C@H]2CC(=O)NCCC(C)C | 1.7 | . | . | -1.4 | -1.3 | -2.1 | .
O=C(c1ccccc1)c1cnc(Nc2ccccc2Cl)s1 | . | -1.3 | 43.6* | . | . | . | 45.7 | ATG4B conf=64.8*
COC(=O)C[C@@H]1CC[C@H]2[C@@H](COc3ccc(NC(=O)NC(C)C)cc3C(=O)N2C)O1 | 1.2 | . | . | -2.9 | 0.5 | 4.0 | .
CC(C)c1ccc(NC2CCCN(C(=O)c3cc(C(C)C)[nH]n3)C2)cc1 (stereo unspecified) | -1.2 | 0.9 | 43.4* | 3.0 | -8.6 | -2.0 | 46.2 | ATG4B conf=74.2*
Cc1ccc(N2C(=O)CN(Cc3ccccc3)C2=S)cc1C | -2.1 | 2.1 | 75.2* | 0.7 | -0.4 | -2.5 | 79.2*
CCC(=O)N1CCN(c2nc(CC)nc3sc4c(c23)CCCC4)CC1 | 1.1 | 1.9 | 54.1* | -3.0 | -4.0 | 0.8 | 63.9*
SMILES | MBD2 DNA inh | CSN inh | ATG4B inhibitor | UHRF1 MBD2 ctr | rCAG binder | LEDGF integ inh | PLA2 counter | others
N#C/C(=C\c1ccccc1[N+](=O)[O-])c1nc(C2CC2)cs1 | 4.1 | 5.2 | 48.4* | 0.6 | 1.6 | -5.8 | 62.7*
CCCCCOC(=O)c1c(N)n(CCOC)c2nc3ccccc3nc12 | -6.3 | -3.3 | -8.8 | -5.3 | -4.8 | 5.0 | .
Cc1ccc2nc(-c3ccc(NC(=O)CSc4nnc(-c5cc(-c6ccc(F)cc6)n[nH]5)n4N)cc3)sc2c1 | 1.5 | . | . | -1.6 | 6.0 | 0.7 | .
CCN(CC)C(=O)CC[C@H]1CC[C@]2(CCCN(C(=O)c3ccccc3)C2)O1 | 7.7 | . | . | 1.5 | 2.9 | 0.4 | .
O=C(COc1ccc(F)cc1Cl)Nc1nnc(-c2ccc(F)c(F)c2)o1 | -0.1 | . | . | -2.6 | . | -0.1 | .
COc1ccccc1C(=O)n1ccc2ccc(-c3ccc4ccn(Cc5ccc(C#N)cc5)c4c3)cc21 | -3.2 | . | . | 1.2 | 16.1 | 0.2 | .
COC(=O)[C@]12C[C@H](CC(=O)NCc3cccc(C(F)(F)F)c3)C(=O)N(Cc3cccc4ccccc34)C1=C[C@H](COCc1ccccc1)O[C@@H]2C | 0.7 | . | . | 0.5 | 7.3 | 1.1 | .
O=C(Nc1ccc(Cl)cc1)NC1CCCc2ccccc21 (stereo unspecified) | 1.7 | 2.9 | 68.0* | -1.7 | 1.7 | -0.6 | 66.2*
COc1ccc(N2C(=O)c3ccccc3NC23CCC(C)CC3)cc1 (stereo unspecified) | -0.8 | 10.0 | 45.0* | -0.5 | 3.1 | -1.7 | 39.7 | ATG4B conf=61.1*
COC(=O)c1ccccc1-c1ccc(/C=N/NC(N)=O)o1 | -0.4 | 4.0 | -7.3 | -0.4 | -1.6 | 1.2 | .
CC(=O)c1cccc(NC(=O)C2C3C=CC(C3=C(c3ccccc3)c3ccccc3)C2C(=O)O)c1 (stereo unspecified) | -7.8 | 12.6 | 78.9* | 1.9 | 5.5 | 6.6 | 90.4*
O=S(=O)(CC1NCc2cc(F)ccc21)NCCc1ccccc1 (stereo unspecified) | 4.1 | . | . | -1.5 | 7.6 | 6.0 | .
Cc1cc(C)c(OCC(=O)Nc2cccc(NC(=O)c3ccco3)c2)c(Br)c1 | 1.4 | 2.1 | 60.2* | -0.7 | -1.2 | -1.6 | 63.0*
Cc1nc(S/C(=C\c2ccc(OCc3ccccc3Cl)cc2)C(=O)O)n[nH]1 | 0.8 | -2.2 | 94.0* | -1.2 | 15.6 | 1.7 | 83.2*

Screens from PubChem.
